Measurements pooled from the literature.
Lines come from different studies, so protocols differ.

SMILES	tested on	test	system	conditions	measurement	value
CC1=C(C(=O)Nc2ccc3[nH]ncc3c2)C(c2ccc(F)cc2)NC(c2ccc(C(F)(F)F)nc2)=N1 (stereo not shown)	Trypanosoma brucei	parasite growth			EC50	5.01 µM
CC1(C)CCC(c2ccc(Cl)cc2)=C(CN2CCN(c3ccc(C(=O)NS(=O)(=O)c4ccc(N[C@H](CCN5CCOCC5)CSc5ccccc5)c(S(=O)(=O)C(F)(F)F)c4)cc3)CC2)C1	MB002	cell growth or viability		7 days	IC50	0.0044 µM
NC(=O)c1cccc(-n2c(/C=C/c3ccc(F)cc3)nc3ccncc3c2=O)c1	Enterococcus faecium	microbial growth, broth dilution	NCTC7171		MIC	> 128 µg/mL
CCn1c(-c2nonc2N)nc2c(C#CC(C)(C)O)nc(OC[C@@H](N)c3ccccc3)cc21	Trypanosoma brucei	parasite growth			EC50	2.51 µM
CO[C@H]1C[C@@H]2CC[C@@H](C)[C@@](O)(O2)C(=O)C(=O)N2CCCC[C@H]2C(=O)O[C@H]([C@H](C)C[C@@H]2CC[C@@H](O)[C@H](OC)C2)CC(=O)[C@H](C)/C=C(\C)[C@@H](O)[C@@H](OC)C(=O)[C@H](C)C[C@H](C)/C=C/C=C/C=C/1C	HD-MB03	cell growth or viability		7 days	IC50	> 10 µM
C[C@@H]1[C@H](O)[C@@H](C)/C=C/C=C/C=C/C=C/C=C/C=C/C=C/[C@H](O[C@@H]2O[C@H](C)[C@@H](O)[C@H](N)[C@@H]2O)C[C@@H]2O[C@](O)(C[C@@H](O)C[C@@H](O)[C@H](O)CC[C@@H](O)C[C@@H](O)CC(=O)O[C@H]1C)C[C@H](O)[C@H]2C(=O)O	Candida albicans	microbial growth	ATCC90028		IC50	0.25 µg/mL
N#Cc1ccc(/C=C/c2nc3ccncc3c(=O)n2-c2cccc(C(N)=O)c2)cc1	Enterococcus faecium	microbial growth, broth dilution	NCTC7171		MIC	> 128 µg/mL
CN1CCN(CCOc2cc(OC3CCOCC3)c3c(Nc4c(Cl)ccc5c4OCO5)ncnc3c2)CC1	MB002	cell growth or viability		7 days	IC50	> 10 µM
Nc1ncc(-c2cccc(S(N)(=O)=O)c2)c2scc(-c3ccc(F)c(Cl)c3)c12	Trypanosoma brucei	parasite growth			EC50	10 µM
CC(=O)Nc1cccc(-n2c(=O)n(C3CC3)c(=O)c3c(Nc4ccc(I)cc4F)n(C)c(=O)c(C)c32)c1	Calu-6	cell growth or viability, resazurin		50 nM, 72 h	viability	58.4%
